Activity calls are given as the source filed them. The calls are words filed in the database; no cut-off is given here.
Experiments:
[1] = biological target: Rev responsive element (RRE) RNA; assay: Binding affinity to HIV-1 rev response element SL-IIB RNA in presence of 10 times no bulge RRE RNA by 2-Aminopurine-based fluorescence spectrophotometric analysis; assay type: nucleic-acid assay, Human immunodeficiency virus 1
Procedure, shortened: (§1)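 Same 2-AP titration, run with 10-fold excess of unlabeled competitor nucleic acid. Conditions: 0.1 μM refolded 2-AP RRE SL-IIB RNA, peptide 0–20 μM, pH 7.0 phosphate/KCl/MgCl2 buffer, ex 310 / em 372 nm. Kd from Hill fit, at least duplicate, SD.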

[2] = biological target: Rev responsive element (RRE) RNA; assay: Binding affinity to HIV-1 rev response element SL-IIB RNA by 2-Aminopurine-based fluorescence spectrophotometric analysis; assay type: nucleic-acid assay, Human immunodeficiency virus 1
[3] = system: Rev responsive element (RRE) RNA; assay: Binding affinity to SL1 and SL2 regions of 234 nucleotide long HIV-1 NL4-3 rev response element RNA by SHAPE-MaP technology assay; assay type: nucleic-acid assay; conditions: Human immunodeficiency virus 1
Procedure, shortened: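 234-nt RRE RNA (5 pmol), renatured then folded at 37 °C for 15 min (70 mM Tris pH 8.0, 180 mM KCl, 8 mM MgCl2, 5% glycerol). Peptide added at 1:1 or 1:10 RNA:peptide for 15 min at 37 °C, then 1M7 for 5 min at 37 °C, with DMSO and denaturing controls. Read by MaP reverse transcription, PCR and sequencing; reactivity compared by nucleotide position.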

[4] = system: Rev responsive element (RRE) RNA; assay: Binding affinity to HIV-1 NL4-3 5-32P-labeled rev response element SL-IIB RNA by RNases A and V1 based RNase protection assay; conditions: Human immunodeficiency virus 1
[5] = biological target: Rev responsive element (RRE) RNA; assay: Binding affinity to HIV-1 rev response element SL-IIB RNA in presence of 10 times RRE DNA by 2-Aminopurine-based fluorescence spectrophotometric analysis; assay type: nucleic-acid assay, Human immunodeficiency virus 1; procedure, shortened: as §1
[6] = system: Rev responsive element (RRE) RNA; assay: Binding affinity to internal loop and upper stem/ apical loop regions of 5-32P-labeled HIV-1 NL4-3 rev response element SL-IIB RNA by RNases A and V1 based RNase protection assay; assay type: nucleic-acid assay; conditions: Human immunodeficiency virus 1
Procedure, shortened: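 5′-32P-labeled RRE SL-IIB (10 nM) with 200 nM unlabeled RNA, refolded at 95 °C for 3 min and snap-cooled. Incubated with peptide (0–20 μM) on ice for 4 h in 10 mM Tris pH 7, 100 mM KCl, 10 mM MgCl2. Digested on ice with RNase V1 (0.002 U, 10 min) or RNase A (20 ng, 1 h). Cleavage read on 12% denaturing PAGE by autoradiography.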

[7] = biological target: Rev responsive element (RRE) RNA; assay: Binding affinity to HIV-1 rev response element SL-IIB RNA in presence of 10 times TAR RNA by 2-Aminopurine-based fluorescence spectrophotometric analysis; assay type: nucleic-acid assay, Human immunodeficiency virus 1; procedure, shortened: as §1

Row | SMILES | Kd [2] [µM] | other results
1 | N=C(N)N[C@@H]1C[C@@H](C(=O)N2C[C@H](NC(=N)N)C[C@H]2C(=O)N[C@@H](CCCCNC(=O)c2cnccn2)C(=O)N[C@@H](Cc2ccc(O)cc2)C(N)=O)N(C(=O)[C@H](CCCCNC(=O)[C@H](CCCCNC(=O)c2cnccn2)NC(=O)[C@H]2C[C@@H](NC(=O)[C@@H]3C[C@@H](NC(=N)N)CN3)CN2)NC(=O)[C@H](CCCCNC(=O)c2cnccn2)NC(=O)[C@H]2C[C@@H](NC(=O)[C@@H]3C[C@@H](NC(=N)N)CN3)CN2)C1 | 1.3 | –
2 | N=C(N)N[C@H]1CN[C@H](C(=O)N2C[C@H](N)C[C@@H]2C(=O)NCCN(CC(=O)NCCCC[C@H](NC(=O)CN(CCNC(=O)[C@H]2C[C@@H](N)CN2C(=O)[C@@H]2C[C@@H](NC(=N)N)CN2)C(=O)Cn2cnc3c(=O)[nH]c(N)nc32)C(=O)NCCN(CC(=O)N[C@@H](CCCCNC(=O)c2cnccn2)C(=O)N[C@@H](CCCCNC(=O)c2ccc(B(O)O)cc2)C(=O)N[C@@H](Cc2ccc(O)cc2)C(N)=O)C(=O)Cn2cnc3c(=O)[nH]c(N)nc32)C(=O)Cn2cnc3c(=O)[nH]c(N)nc32)C1 | 1.18 | –
3 | N=C(N)N[C@@H]1C[C@@H](C(=O)N[C@H]2CN[C@@H](C(=O)N[C@@H](Cc3ccc(O)cc3)C(N)=O)C2)N(C(=O)CN(CCNC(=O)[C@H](CCCCNC(=O)[C@@H]2C[C@@H](NC(=N)N)CN2C(=O)[C@H]2C[C@@H](N)CN2C(=O)[C@@H](N)CCCCNC(=O)c2cnccn2)NC(=O)[C@@H]2C[C@@H](NC(=N)N)CN2C(=O)[C@H]2C[C@@H](N)CN2C(=O)[C@@H](N)CCCCNC(=O)c2cnccn2)C(=O)Cn2cnc3c(=O)[nH]c(N)nc32)C1 | 1.11 | –
4 | N=C(N)N[C@@H]1C[C@@H](C(=O)NCCCC[C@H](NC(=O)[C@@H]2C[C@@H](NC(=N)N)CN2C(=O)[C@H]2C[C@@H](N)CN2C(=O)[C@@H]2C[C@@H](NC(=N)N)CN2)C(=O)N[C@@H](CCCCNC(=O)c2cnccn2)C(=O)N[C@@H](CCCCNC(=O)c2cnccn2)C(=O)NCCN(CC(=O)N[C@@H](Cc2ccc(O)cc2)C(N)=O)C(=O)Cn2cnc3c(=O)[nH]c(N)nc32)N(C(=O)[C@H]2C[C@@H](N)CN2C(=O)[C@@H]2C[C@@H](NC(=N)N)CN2)C1 | 1.12 | –
5 | N=C(N)N[C@@H]1C[C@@H](C(=O)N2C[C@H](N)C[C@@H]2C(=O)N[C@@H](Cc2ccc(O)cc2)C(N)=O)N(C(=O)[C@H]2C[C@@H](N)CN2C(=O)[C@H](CCCCNC(=O)[C@H]2C[C@@H](N)CN2C(=O)[C@@H]2C[C@@H](NC(=N)N)CN2C(=O)[C@H]2C[C@@H](N)CN2)NC(=O)[C@H]2C[C@@H](N)CN2C(=O)[C@@H]2C[C@@H](NC(=N)N)CN2C(=O)[C@H]2C[C@@H](N)CN2)C1 | 0.72 | –

Compounds with a lower Kd [2], results first:

Row | Kd [2] [µM] | SMILES | other results
6 | 0.4 to 0.41 | N=C(N)N[C@@H]1C[C@@H](C(=O)NCCN(CC(=O)N[C@@H](CCCCNC(=O)c2ccc(B(O)O)cc2)C(=O)N[C@@H](Cc2ccc(O)cc2)C(N)=O)C(=O)Cn2cnc3c(=O)[nH]c(N)nc32)N(C(=O)[C@H](CCCCNC(=O)[C@@H]2C[C@@H](NC(=N)N)CN2C(=O)[C@@H]2C[C@@H](NC(=N)N)CN2C(=O)[C@H]2C[C@@H](N)CN2)NC(=O)[C@@H]2C[C@@H](NC(=N)N)CN2C(=O)[C@@H]2C[C@@H](NC(=N)N)CN2C(=O)[C@H]2C[C@@H](N)CN2)C1 | Kd [1]: 1.14 µM; Activity [3]: Active; Activity [4]: Active; Kd [5]: 1.48 µM; Activity [6]: Active; Kd [7]: 3.52 µM
7 | 0.66 | N=C(N)N[C@H]1CN[C@H](C(=O)N[C@H]2CN[C@@H](C(=O)N[C@@H](Cc3cccc4ccccc34)C(=O)NCCCC[C@H](NC(=O)[C@H](Cc3cccc4ccccc34)NC(=O)[C@H]3C[C@@H](NC(=O)[C@@H]4C[C@@H](NC(=N)N)CN4)CN3)C(=O)NCCN(CC(=O)NCCN(CC(=O)N[C@@H](Cc3cccc4ccccc34)C(=O)N[C@@H](Cc3ccc(O)cc3)C(N)=O)C(=O)Cn3cnc4c(=O)[nH]c(N)nc43)C(=O)Cn3cnc4c(=O)[nH]c(N)nc43)C2)C1 | –
8 | 0.63 | N=C(N)N[C@@H]1C[C@@H](C(=O)NCCN(CC(=O)N[C@@H](CCCCNC(=O)c2ccc(B(O)O)cc2)C(=O)N[C@@H](Cc2ccc(O)cc2)C(N)=O)C(=O)Cn2cnc3c(=O)[nH]c(N)nc32)N(C(=O)[C@H](CCCCNC(=O)[C@@H]2C[C@@H](NC(=N)N)CN2C(=O)[C@H]2C[C@@H](NC(=O)[C@@H]3C[C@@H](NC(=N)N)CN3)CN2)NC(=O)[C@@H]2C[C@@H](NC(=N)N)CN2C(=O)[C@H]2C[C@@H](NC(=O)[C@@H]3C[C@@H](NC(=N)N)CN3)CN2)C1 | –

From ChEMBL document CHEMBL4480452, “Molecular recognition of a branched peptide with HIV-1 Rev Response Element (RRE) RNA” (Bioorg Med Chem, 2019)
